In paper PMC8923172 (Antimicrobial Agents and Chemotherapy, 2022):
Read-outs that look alike come from different tables or passages of the source. Marks after values point to notes of the source that are not given here. Residues, ends and D or L forms follow the SMILES beside them.

Legend:
[1] = Hematology of cynomolgus monkeys at the end of treatment; format: in vivo; details: median (IQR)
How it was run: (§1)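 GLP 10-day study in male and female cynomolgus monkeys (n = 3-5/sex/group) dosed once daily with 0 (placebo), 5, 10 or 15 mg/kg test compound by i.v. infusion over 60 ± 5 min. Hematology, serum chemistry and coagulation were taken at end of treatment and reported as median (IQR). Dose groups were compared by Kruskal-Wallis with Dunn's multiple comparison test.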

[2] = Single-dose i.v. pharmacokinetics in a vervet; format: in vivo, vervet/African green monkey (Chlorocebus aethiops sabaeus); details: 3 mg/kg single i.v. bolus, n=1
How it was run: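 Adult male vervet given a single 3 mg/kg i.v. bolus of test compound. Blood was sampled at 0.5, 1, 4, 8, 24, 48, 72, 96, 120 and 192 h. Clarified plasma was diluted 1:10 into 5% formic acid-5% acetonitrile and quantified by UPLC with photodiode array detection. Noncompartmental analysis used nominal times; λz was fitted over up to the last four log-linear points.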

[3] = Toxicity studies in cynomolgus monkeys: mortality, MTD, NOAEL; format: in vivo
How it was run: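 Cynomolgus monkeys were studied in two designs. Non-GLP range-finding: single ascending i.v. doses (0.3-10 mg/kg), then 15 mg/kg daily for 7 days, 1/sex; MTD was based on mortality, clinical observations and body weight. GLP: 0, 5, 10 or 15 mg/kg/day for 10 days by 60-min infusion, with a recovery group. NOAEL drew on clinical signs, clinical pathology and histopathology.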

[4] = Coagulation in cynomolgus monkeys at the end of treatment; format: in vivo; details: median (IQR)
How it was run: as §1

LPS-induced ALI = details: single subcutaneous injection 25 mg/kg; cited from earlier work

Structure (SMILES): CC[C@H](C)[C@@H]1NC(=O)[C@@H]2CSSC[C@H](NC(=O)[C@H](CCCNC(=N)N)NC(=O)[C@@H]3CSSC[C@H](NC1=O)C(=O)N[C@@H]([C@@H](C)O)C(=O)N[C@@H](CCCNC(=N)N)C(=O)NCC(=O)N[C@@H](Cc1ccccc1)C(=O)N3)C(=O)N[C@@H](CC(C)C)C(=O)N[C@H]1CSSC[C@H](NC(=O)[C@H](C(C)C)NC(=O)CNC(=O)[C@H](CCCNC(=N)N)NC(=O)[C@H](CCCNC(=N)N)NC1=O)C(=O)N[C@@H](CCCNC(=N)N)C(=O)N2 [RTD-1, Rhesus theta (θ) defensin-1] (HELM PEPTIDE1{G.F.C.R.C.L.C.R.R.G.V.C.R.C.I.C.T.R}$PEPTIDE1,PEPTIDE1,3:R3-16:R3|PEPTIDE1,PEPTIDE1,5:R3-14:R3|PEPTIDE1,PEPTIDE1,7:R3-12:R3|PEPTIDE1,PEPTIDE1,1:R1-18:R2$$$V2.0)
- Basophils, absolute ([1]; female, 5 mg/kg/day): 0.05 (0.01) 10^3/mm^3
- Eosinophils, absolute ([1]; female, 5 mg/kg/day): 0.32 (0.27) 10^3/mm^3
- Hematocrit ([1]; female, 5 mg/kg/day): 43.80 (3.15) %
- Hemoglobin ([1]; female, 5 mg/kg/day): 12.90 (0.35) g/dL
- LUC, absolute ([1]; female, 5 mg/kg/day): 0.11 (0.02) 10^3/mm^3
- Lymphocytes, absolute ([1]; female, 5 mg/kg/day): 3.40 (1.18) 10^3/mm^3
- MCH ([1]; female, 5 mg/kg/day): 21.20 (1.10) pg
- MCHC ([1]; female, 5 mg/kg/day): 29.50 (1.35) g/dL
- MCV ([1]; female, 5 mg/kg/day): 69.20 (1.70) fL
- Monocytes, absolute ([1]; female, 5 mg/kg/day): 0.53 (0.21) 10^3/mm^3
- Neutrophils, absolute ([1]; female, 5 mg/kg/day): 6.43 (2.10) 10^3/mm^3
- Platelets ([1]; female, 5 mg/kg/day): 576.00 (58.00) 10^3/mm^3
- RBC ([1]; female, 5 mg/kg/day): 6.05 (0.47) 10^6/mm^3
- RDW ([1]; female, 5 mg/kg/day): 15.10 (0.50) %
- Reticulocytes, absolute ([1]; female, 5 mg/kg/day): 53.60 (17.00) 10^9/L
- WBC ([1]; female, 5 mg/kg/day): 12.70 (2.30) 10^3/mm^3
- Basophils, absolute ([1]; female, 10 mg/kg/day): 0.06 (0.04) 10^3/mm^3
- Eosinophils, absolute ([1]; female, 10 mg/kg/day): 0.40 (0.06) 10^3/mm^3
- Hematocrit ([1]; female, 10 mg/kg/day): 38.50 (4.60) %
- Hemoglobin ([1]; female, 10 mg/kg/day): 10.70 (1.25) g/dL
- LUC, absolute ([1]; female, 10 mg/kg/day): 0.10 (0.01) 10^3/mm^3
- Lymphocytes, absolute ([1]; female, 10 mg/kg/day): 4.46 (1.00) 10^3/mm^3
- MCH ([1]; female, 10 mg/kg/day): 20.20 (1.00) pg
- MCHC ([1]; female, 10 mg/kg/day): 28.80 (0.70) g/dL
- MCV ([1]; female, 10 mg/kg/day): 69.70 (4.30) fL
- Monocytes, absolute ([1]; female, 10 mg/kg/day): 0.66 (0.13) 10^3/mm^3
- Neutrophils, absolute ([1]; female, 10 mg/kg/day): 5.08 (5.64) 10^3/mm^3
- Platelets ([1]; female, 10 mg/kg/day): 497.00 (214.50) 10^3/mm^3
- RBC ([1]; female, 10 mg/kg/day): 5.30 (0.94) 10^6/mm^3
- RDW ([1]; female, 10 mg/kg/day): 15.10 (0.70) %
- Reticulocytes, absolute ([1]; female, 10 mg/kg/day): 70.30 (33.40) 10^9/L
- WBC ([1]; female, 10 mg/kg/day): 10.70 (6.80) 10^3/mm^3
- Basophils, absolute ([1]; female, 15 mg/kg/day): 0.12 (0.01) 10^3/mm^3
- Eosinophils, absolute ([1]; female, 15 mg/kg/day): 0.34 (0.10) 10^3/mm^3
- Hematocrit ([1]; female, 15 mg/kg/day): 38.50 (6.90) %
- Hemoglobin ([1]; female, 15 mg/kg/day): 10.90 (1.70) g/dL
- LUC, absolute ([1]; female, 15 mg/kg/day): 0.16 (0.06) 10^3/mm^3
- Lymphocytes, absolute ([1]; female, 15 mg/kg/day): 5.09 (2.32) 10^3/mm^3
- MCH ([1]; female, 15 mg/kg/day): 19.90 (0.30) pg
- MCHC ([1]; female, 15 mg/kg/day): 28.80 (1.10) g/dL
- MCV ([1]; female, 15 mg/kg/day): 68.90 (2.00) fL
- Monocytes, absolute ([1]; female, 15 mg/kg/day): 0.79 (0.15)^c 10^3/mm^3
- Neutrophils, absolute ([1]; female, 15 mg/kg/day): 11.31 (5.67) 10^3/mm^3
- Platelets ([1]; female, 15 mg/kg/day): 513.00 (299.00) 10^3/mm^3
- RBC ([1]; female, 15 mg/kg/day): 6.04 (1.28) 10^6/mm^3
- RDW ([1]; female, 15 mg/kg/day): 14.70 (1.80) %
- Reticulocytes, absolute ([1]; female, 15 mg/kg/day): 83.90 (46.10) 10^9/L
- WBC ([1]; female, 15 mg/kg/day): 16.10 (5.40) 10^3/mm^3
- Basophils, absolute ([1]; male, 5 mg/kg/day): 0.12 (0.08) 10^3/mm^3
- Eosinophils, absolute ([1]; male, 5 mg/kg/day): 0.26 (0.12) 10^3/mm^3
- Hematocrit ([1]; male, 5 mg/kg/day): 43.10 (3.05) %
- Hemoglobin ([1]; male, 5 mg/kg/day): 12.70 (0.85) g/dL
- LUC, absolute ([1]; male, 5 mg/kg/day): 0.15 (0.07) 10^3/mm^3
- Lymphocytes, absolute ([1]; male, 5 mg/kg/day): 6.85 (3.12) 10^3/mm^3
- MCH ([1]; male, 5 mg/kg/day): 19.80 (0.55) pg
- MCHC ([1]; male, 5 mg/kg/day): 26.40 (1.55) g/dL
- MCV ([1]; male, 5 mg/kg/day): 75.10 (2.10) fL
- Monocytes, absolute ([1]; male, 5 mg/kg/day): 0.74 (0.23) 10^3/mm^3
- Neutrophils, absolute ([1]; male, 5 mg/kg/day): 4.65 (3.33) 10^3/mm^3
- Platelets ([1]; male, 5 mg/kg/day): 358.00 (21.50) 10^3/mm^3
- RBC ([1]; male, 5 mg/kg/day): 6.06 (0.42) 10^6/mm^3
- RDW ([1]; male, 5 mg/kg/day): 15.40 (1.00) %
- Reticulocytes, absolute ([1]; male, 5 mg/kg/day): 43.70 (23.20) 10^9/L
- WBC ([1]; male, 5 mg/kg/day): 14.70 (5.95) 10^3/mm^3
- Basophils, absolute ([1]; male, 10 mg/kg/day): 0.08 (0.04) 10^3/mm^3
- Eosinophils, absolute ([1]; male, 10 mg/kg/day): 0.20 (0.06) 10^3/mm^3
- Hematocrit ([1]; male, 10 mg/kg/day): 42.60 (5.20) %
- Hemoglobin ([1]; male, 10 mg/kg/day): 11.90 (1.30) g/dL
- LUC, absolute ([1]; male, 10 mg/kg/day): 0.15 (0.01) 10^3/mm^3
- Lymphocytes, absolute ([1]; male, 10 mg/kg/day): 5.85 (2.85) 10^3/mm^3
- MCH ([1]; male, 10 mg/kg/day): 20.30 (1.00) pg
- MCHC ([1]; male, 10 mg/kg/day): 27.90 (0.35) g/dL
- MCV ([1]; male, 10 mg/kg/day): 72.00 (4.00) fL
- Monocytes, absolute ([1]; male, 10 mg/kg/day): 0.63 (0.18) 10^3/mm^3
- Neutrophils, absolute ([1]; male, 10 mg/kg/day): 4.31 (1.38) 10^3/mm^3
- Platelets ([1]; male, 10 mg/kg/day): 450.00 (114.00) 10^3/mm^3
- RBC ([1]; male, 10 mg/kg/day): 6.35 (0.58) 10^6/mm^3
- RDW ([1]; male, 10 mg/kg/day): 17.20 (1.35) %
- Reticulocytes, absolute ([1]; male, 10 mg/kg/day): 60.00 (71.70) 10^9/L
- WBC ([1]; male, 10 mg/kg/day): 11.00 (1.75) 10^3/mm^3
- Basophils, absolute ([1]; male, 15 mg/kg/day): 0.11 (0.10) 10^3/mm^3
- Eosinophils, absolute ([1]; male, 15 mg/kg/day): 0.39 (0.70) 10^3/mm^3
- Hematocrit ([1]; male, 15 mg/kg/day): 38.40 (2.30) %
- Hemoglobin ([1]; male, 15 mg/kg/day): 11.10 (0.90) g/dL
- LUC, absolute ([1]; male, 15 mg/kg/day): 0.17 (0.11)^c 10^3/mm^3
- Lymphocytes, absolute ([1]; male, 15 mg/kg/day): 4.78 (2.17) 10^3/mm^3
- MCH ([1]; male, 15 mg/kg/day): 20.20 (0.90) pg
- MCHC ([1]; male, 15 mg/kg/day): 28.90 (1.20) g/dL
- MCV ([1]; male, 15 mg/kg/day): 71.20 (3.40) fL
- Monocytes, absolute ([1]; male, 15 mg/kg/day): 1.10 (0.74) 10^3/mm^3
- Neutrophils, absolute ([1]; male, 15 mg/kg/day): 7.62 (9.59) 10^3/mm^3
- Platelets ([1]; male, 15 mg/kg/day): 634.00 (42.00)^d 10^3/mm^3
- RBC ([1]; male, 15 mg/kg/day): 5.56 (0.40) 10^6/mm^3
- RDW ([1]; male, 15 mg/kg/day): 14.80 (0.80) %
- Reticulocytes, absolute ([1]; male, 15 mg/kg/day): 69.10 (47.50) 10^9/L
- WBC ([1]; male, 15 mg/kg/day): 14.90 (12.80) 10^3/mm^3
- AUCτ [2]: 21,949 ng · h/mL
- CL [2]: 2.27 mL/min/kg
- MRT [2]: 4.71 h
- Vss [2]: 0.639 L/kg
- λz [2]: 0.204 h⁻¹
- mortality (found dead day 15, determined unrelated to treatment) (5 mg/kg/day): 1 out of 16
- LOAEL (i.v.): 20 mg/kg
- NOAEL (i.v. once daily x7 days): 10 mg/kg/day
- acute, treatment-related mortality (single i.v. 20 mg/kg, day 1): 5 out of 12
- mortality ([3]; GLP 10-day repeat-dose TK study, any dose level (5-15 mg/kg/day)): no mortality or unscheduled euthanasia
- NOAEL ([3]; GLP 10-day repeat-dose i.v.): 15 mg/kg/day
- APTT ([4]; female, 5 mg/kg): 22.40 (2.05) s
- Fibrinogen ([4]; female, 5 mg/kg): 238.00 (40.50) mg/dL
- PT ([4]; female, 5 mg/kg): 12.20 (0.25) s
- APTT ([4]; female, 10 mg/kg): 20.80 (0.55) s
- Fibrinogen ([4]; female, 10 mg/kg): 294.00 (7.50) mg/dL
- PT ([4]; female, 10 mg/kg): 11.80 (0.25) s
- APTT ([4]; female, 15 mg/kg): 22.60 (0.90) s
- Fibrinogen ([4]; female, 15 mg/kg): 300.00 (57.00)^d mg/dL
- PT ([4]; female, 15 mg/kg): 12.30 (0.50) s
- APTT ([4]; male, 5 mg/kg): 21.60 (0.80) s
- Fibrinogen ([4]; male, 5 mg/kg): 306.00 (49.50) mg/dL
- PT ([4]; male, 5 mg/kg): 12.00 (0.55) s
- APTT ([4]; male, 10 mg/kg): 21.10 (0.45) s
- Fibrinogen ([4]; male, 10 mg/kg): 285.00 (22.50) mg/dL
- PT ([4]; male, 10 mg/kg): 12.00 (0.25) s
- APTT ([4]; male, 15 mg/kg): 22.10 (1.65) s
- Fibrinogen ([4]; male, 15 mg/kg): 336.00 (114.00) mg/dL
- PT ([4]; male, 15 mg/kg): 12.25 (0.83) s
- mean AUC0-∞ (LPS-induced ALI): ~9,001 ng · h/mL
